Screens from PubChem.
Ecoli rRNA inh: reduced GFP signal of wild-type E. coli, primary screen, bacterial rRNA inhibitor project, GFP/RFP fluorescence, OD600, single point | E. coli WT GFP vs humanized-ribosome RFP mutants, 24 h; active compounds read low; DMSO median 0, no signal -100 | GFP signal change (wild-type ribosome), % (concentration not given with the values) | 350,000 tested, 1.6% active | AID 720706, 2013;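 active = significant combined selectivity score with lowered wild-type GFP, culture density cut under 30%, mutant RFP and density less affected; inactive = any of these conditions unmet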
Cneo AK release: Cryptococcus neoformans cell lysis inducers, primary screen, AK release luminescence, single concentration. 360,000 tested, 0.2% active. C. neoformans lysis, adenylate kinase release luminescence, 4 h; normalised: neutral wells 0, clomiphene wells 100. lysis activity, % at 15 µM;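 active = mean lysis activity across replicates of at least 80%, whatever share of replicates individually reach that level; inactive = mean lysis activity below 80%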
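Schedule: static 4 h at 37 °C with compound, 1 h detection; system: C. neoformans cells; benchmarks: Clomiphene as positive control; buffer or medium: fresh YPD medium; measure: luminescence rise reflecting yeast cell lysis; measured by: luminescent adenylate kinase detection reagent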
PGC1a acetyl inh: inhibitors of PGC1a acetylation signal, primary screen, cell-based, U2OS, AlphaScreen, inhibitor mode; inhibition, % at 15.6 µM; 350,000 tested, 0.17% active; AlphaScreen anti-acetyl-lysine; with virally co-expressed GCN5 acetyltransferase;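 active = every replicate shows inhibition of at least 40%; inconclusive = mean inhibition at least 40% but some replicate below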
SIRT5 block: SIRT5 desuccinylase inhibitors, primary screen, biochemical, fluorescence imaging, single point, set 5. NAD-dependent protein deacylase sirtuin-5, mitochondrial (Homo sapiens), Q9NXA8. Purified SirT5, succinyl-peptide AMC, trypsin-coupled fluorescence. inhibition, % at 15 µM. 330,000 tested, 1.1% active. AID 652115, 2013; in the data active = inhibition above about 15%; inconclusive = no clear call, values can overlap the other calls
Target sequence (Q9NXA8 whole entry, looked up): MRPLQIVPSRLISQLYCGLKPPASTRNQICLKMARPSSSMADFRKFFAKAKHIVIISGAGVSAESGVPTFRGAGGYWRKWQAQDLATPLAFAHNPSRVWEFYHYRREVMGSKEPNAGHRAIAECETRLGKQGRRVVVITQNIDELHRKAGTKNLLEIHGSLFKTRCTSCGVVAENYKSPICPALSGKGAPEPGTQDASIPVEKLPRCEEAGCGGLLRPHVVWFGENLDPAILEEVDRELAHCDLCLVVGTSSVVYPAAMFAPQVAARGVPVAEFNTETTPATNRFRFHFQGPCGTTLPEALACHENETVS
S100A4 MyoIIA: inhibitors of S100A4-myosin IIA peptide binding, primary screen, biochemical, fluorescence polarization, TAMRA-MyoIIA peptide; inhibition, % at 10.7 µM; AID 652163, 2013; 360,000 tested, 0.14% active;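 active = mean inhibition of at least 70% across replicates, with every replicate also reaching that level; inconclusive = mean inhibition reaches 70% but some replicates fall short; inactive = mean inhibition below 70%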
Target sequence (P26447 whole entry, looked up): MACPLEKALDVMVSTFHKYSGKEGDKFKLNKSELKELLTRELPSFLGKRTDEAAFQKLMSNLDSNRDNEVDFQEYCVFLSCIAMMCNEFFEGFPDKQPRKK
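Material: human S100A4 monomer with TAMRA-labelled myosin IIA peptide; buffer or medium: HEPES pH 7.2 with CaCl2, KCl, NaCl, DTT, Triton; compound dosing: one concentration per compound; schedule: 5 min incubation before reading; benchmarks: neutral control DMSO, positive control TFP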
C2C12 statin: suppressors of statin myotoxicity in C2C12 myotubes, primary screen, cell-based, single point, plate reader; 330,000 tested, 0.78% active; rescue of ATP level, % at 7.49 µM; C2C12 myotubes + simvastatin, ATP luminescence, 48 h; scaled: DMSO 0, geranylgeraniol control 100;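 active = mean ATP rescue above about 67%, or every replicate alone reaching that limit, limit read from the data, passing the limit was not always enough; inconclusive = no clear call, values can overlap the other calls; inactive = mean under the limit and some replicate under it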;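 also: myotubes were challenged with 10 µM simvastatin during compound exposure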
Each line names hits and unclear results; the compound was inactive in the other large screens; ! = a repeat was not active. Compounds with a hit are over-represented: about 3% of the library has one in this group of screens.

CCC(=O)Nc1ccc2c(c1)C(=O)N(C)[C@@H]1CC[C@H](CC(=O)NCCc3ccncc3)O[C@H]1CO2	none
COc1ccc(NC(=O)CSc2ccccn2)c([N+](=O)[O-])c1	Ecoli rRNA inh -26.1
S=C(c1ccc(-c2cccc(Cl)c2)o1)N1CCOCC1	none
CCc1ccc(OCC(=O)NN2Cc3ccccc3C2=N)cc1	SIRT5 block 24 (no result: Cneo AK release, C2C12 statin)
O=C(C[C@H]1C[C@H]2c3cc(NC(=O)Nc4ccc(C(F)(F)F)cc4)ccc3O[C@H]2[C@H](CO)O1)NCc1ccc2c(c1)OCO2	none
CC(C)NC(=O)N(C)C[C@H]1Oc2ccccc2CC(=O)N(C)C[C@H]1C	none (no result: Cneo AK release, PGC1a acetyl inh, SIRT5 block, S100A4 MyoIIA, C2C12 statin)
O=C(C[C@@H]1CC[C@@H]2[C@H](COC[C@H](O)CN2Cc2ccc3c(c2)OCO3)O1)Nc1ccc(-c2ccccc2)cc1	SIRT5 block 15
CCc1ccc(CN(C)CCc2ccccn2)cc1	SIRT5 block 20.8
O=S(=O)(c1ccc(Cl)cc1)N1CCN=C1SCc1cccnc1	none (no result: Cneo AK release, PGC1a acetyl inh, C2C12 statin)
CC(C)[C@@H]1COCn2nncc2CC[C@H](Cc2ccccc2)C(=O)N1	none (no result: PGC1a acetyl inh, C2C12 statin)
CCCc1cn(CC[C@H]2CC[C@@H](NS(=O)(=O)c3ccc(-c4ccccc4)cc3)[C@@H](CO)O2)nn1	none
Cc1ccc(-n2ncc(C(=O)N3CCc4ccccc4C3)c2NC(=O)c2ccco2)cc1C	C2C12 statin 77 (no result: Ecoli rRNA inh, Cneo AK release, SIRT5 block, S100A4 MyoIIA)
C[C@H]1CN([C@@H](C)CO)C(=O)Cc2cc(NC(=O)CCN3CCOCC3)ccc2O[C@H]1CN(C)CC1CCCCC1	SIRT5 block 20
O=C(CNc1cccc(Cl)c1)NNC(=S)NCc1ccccc1	Ecoli rRNA inh -24
Nc1nc(NCc2ccco2)nc(N2CCN(Cc3ccccc3)CC2)c1[N+](=O)[O-]	Ecoli rRNA inh -24 (no result: C2C12 statin)
O=C(CCC(=O)Nc1ccc(Br)cc1)N/N=C/c1ccccc1O	Ecoli rRNA inh -15
C[C@H](O)C#Cc1ccc2c(c1)O[C@H](CN(C)Cc1ccc(-c3ccccc3)cc1)[C@@H](C)CN([C@H](C)CO)S2(=O)=O	SIRT5 block 27.6
C[C@H](CO)N1C[C@H](C)[C@H](CN(C)Cc2ccccc2)Oc2c(NC(=O)c3nc4ccccc4s3)cccc2C1=O	none (no result: PGC1a acetyl inh)
O=C(Cn1ncc(Cl)c(Cl)c1=O)N1CCN(S(=O)(=O)c2ccc3ccccc3c2)CC1	PGC1a acetyl inh 76.7 (no result: Ecoli rRNA inh, SIRT5 block, S100A4 MyoIIA)
O=C(C[C@H]1CC[C@@H]2[C@H](COC[C@H](O)CN2C(=O)Nc2ccc(Cl)cc2)O1)NCC1CC1	Ecoli rRNA inh -24.1
N#C[C@H]1[C@@H](c2ccccc2)[C@@H](CO)N1C(=O)Cc1ccccc1	Cneo AK release 101
CC1CCN(C(c2ccccc2)c2nnnn2C(C)(C)C)CC1 (centres undefined)	C2C12 statin 106 (no result: Ecoli rRNA inh, SIRT5 block, S100A4 MyoIIA)
C[C@H](CO)N1C[C@H](C)[C@H](CN(C)S(=O)(=O)c2ccccc2F)Oc2ncc(C#Cc3ccccc3F)cc2C1=O	none
C[C@H]1CN([C@@H](C)CO)C(=O)Cc2cc(NS(=O)(=O)c3ccc(F)cc3)ccc2O[C@H]1CN(C)Cc1ccc(Cl)c(Cl)c1	none (no result: Cneo AK release, SIRT5 block, S100A4 MyoIIA)
COc1ccc(CN(C)C[C@@H]2Oc3ccc(NS(C)(=O)=O)cc3CC(=O)N([C@@H](C)CO)C[C@H]2C)cc1	none
C[C@H](CO)N1C[C@H](C)[C@H](CN(C)C(=O)c2ccc(F)cc2)Oc2cc(-c3cccc(C#N)c3)ccc2S1(=O)=O	none
O=C1C[C@@H]2c3c(cccc3CN1Cc1ccc(Br)cc1)C[C@@H](O)[C@H]2O	C2C12 statin 100.4
